Results from ChEMBL document CHEMBL2311276, “Synthesis of amidine and bis amidine derivatives and their evaluation for anti-inflammatory and anticancer activity” (Eur J Med Chem, 2013).

Legend:
NCI-H522 [1] = experiment: Cytotoxicity against human NCI-H522 cells assessed as growth inhibition at 1 x 10 '-5 M after 24 hrs by MTT assay; assay type: functional; conditions: NCI-H522, 24 h, read-out: GI
In short: (§1)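 MTT screen at a single concentration of 1 × 10⁻⁵ M, 24 h exposure. Seeding was 5 × 10³ cells/well in RPMI-1640 with 2 mM glutamine. Vehicle was 0.1% final DMSO. MTT was added for 4 h at 37 °C, formazan dissolved in DMSO/glycine buffer (pH 10.5), and A570 read. Percent growth inhibition was calculated against vehicle-treated cells; triplicate, mean of three independent experiments.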

HepG2 [2] = experiment: Cytotoxicity against human HepG2 cells after 24 hrs by MTT assay; assay type: functional, cell-based; conditions: HepG2, 24 h
In short: (§2)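 Cell lines came from NCCS Pune and were grown in RPMI-1640 with 2 mM glutamine, pH 7.4. Cells were seeded at 5 × 10³ per well and exposed to serial dilutions in DMSO for 24 h, with 0.1% final DMSO as vehicle control. MTT (5 mg/ml) was added for 4 h at 37 °C. Formazan was dissolved in DMSO plus Sorensen glycine buffer (pH 10.5) and read at 570 nm. IC50 came from % inhibition versus vehicle; triplicate, mean ± SD of three experiments.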

T47D [3] = experiment: Cytotoxicity against human T47D cells after 24 hrs by MTT assay; assay type: functional, cell-based; in short: as §2
NCI-H522 [4] = experiment: Cytotoxicity against human NCI-H522 cells after 24 hrs by MTT assay; assay type: functional, cell-based; conditions: NCI-H522, 24 h; in short: as §2
Rattus norvegicus = experiment: Antiinflammatory activity in Charles Foster albino rat assessed as inhibition of carrageenan-induced paw edema at 50 mg/kg, po administered 30 mins before carrageenan challenge measured after 1 to 3 hrs by plethysmometer analysis; assay type: functional
In short: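 Rats of both sexes (120–160 g; pregnant females excluded), five per group, were dosed orally at 50 mg/kg. After 30 min, 0.20 mL of freshly prepared 1% carrageenan in 0.9% NaCl was injected into the plantar aponeurosis of the hind paw. Paw volume was read by water plethysmometer before and 1–3 h later. Percent inhibition was taken against a carrageenan-only control group of five rats.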

PA-1 [5] = experiment: Cytotoxicity against human PA1 cells after 24 hrs by MTT assay; assay type: functional, cell-based; conditions: PA-1, 24 h; in short: as §2
HepG2 [6] = experiment: Cytotoxicity against human HepG2 cells assessed as growth inhibition at 1 x 10 '-5 M after 24 hrs by MTT assay; assay type: functional; conditions: HepG2, 24 h, read-out: GI; in short: as §1
HCT-15 [7] = experiment: Cytotoxicity against human HCT15 cells assessed as growth inhibition at 1 x 10 '-5 M after 24 hrs by MTT assay; assay type: functional; conditions: HCT-15, 24 h, read-out: GI; in short: as §1
COS-1 = experiment: Cytotoxicity against african green monkey COS1 cells after 24 hrs by MTT assay; assay type: cell-based; conditions: Chlorocebus aethiops, COS-1, 24 h
PA-1 [8] = experiment: Cytotoxicity against human PA1 cells assessed as growth inhibition at 1 x 10 '-5 M after 24 hrs by MTT assay; assay type: functional; conditions: PA-1, 24 h, read-out: GI; in short: as §1
T47D [9] = experiment: Cytotoxicity against human T47D cells assessed as growth inhibition at 1 x 10 '-5 M after 24 hrs by MTT assay; assay type: functional; conditions: read-out: GI; in short: as §1
HCT-15 [10] = experiment: Cytotoxicity against human HCT15 cells after 24 hrs by MTT assay; assay type: functional, cell-based; conditions: HCT-15, 24 h; in short: as §2

SMILES	inhibition of growth at 10 µM (NCI-H522 [1])	IC50 (HepG2 [2])	IC50 (T47D [3])	IC50 (NCI-H522 [4])	inhibition in vivo at 50 mg/kg (Rattus norvegicus)	IC50 (PA-1 [5])	inhibition of growth at 10 µM (HepG2 [6])	inhibition of growth at 10 µM (HCT-15 [7])	IC50 (COS-1)	inhibition of growth at 10 µM (PA-1 [8])	inhibition of growth at 10 µM (T47D [9])	IC50 (HCT-15 [10])
N=C(Nc1ccc(-c2ccc(NC(=N)c3ccncc3)cc2)cc1)c1ccncc1	36%	11.9 µM	34.1 µM	13.4 µM	15%	42.5 µM	48%	3%	50 µM	7%	12%	124 µM
N=C(Nc1ccc(-c2ccc(NC(=N)c3ccccn3)cc2)cc1)c1ccccn1	32%				26%		23%	16%		37%	2%	
N=C(NCCCCNC(=N)c1ccccn1)c1ccccn1	38%				14%		26%	5%		27%	29%	
O=P1(N(CCCl)CCCl)NCCCO1 (stereo not drawn) [CYCLOPHOSPHAMIDE ANHYDROUS]	11%	55.3 µM	70.1 µM	67.9 µM		64.1 µM	18%	4%	125 µM	12%	9%	74.3 µM
N=C(NCCCN1CCN(CCCNC(=N)c2ccncc2)CC1)c1ccncc1	31%				31%		6%	9%		13%	2%	
O=c1[nH]cc(F)c(=O)[nH]1 [FLUOROURACIL]	13%	29.9 µM	51.8 µM	56.8 µM		39.5 µM	32%	19%	110 µM	22%	15%	45 µM
N=C(NCCN1CCOCC1)c1ccccn1	31%				0%		40%	12%		43%	21%	
N=C(NCCN1CCOCC1)c1ccncc1	11%				28%		9%	17%		43%	12%	
N=C(NCCN1CCNCC1)c1ccccn1	8%				11%		27%	24%		40%	14%	
N=C(NCc1cccnc1)c1ccccn1	9%				10%		42%	23%		36%	23%	
N=C(NCCCCNC(=N)c1ccncc1)c1ccncc1	20%	11.2 µM	43 µM	36.6 µM	15%	49.2 µM	50%	5%	246 µM	10%	27%	87.8 µM
N=C(NCCCN1CCN(CCCNC(=N)c2ccccn2)CC1)c1ccccn1	39%	20.8 µM	22.5 µM	22 µM	38%	39.7 µM	34%	31%	203 µM	31%	39%	25.1 µM
N=C(Nc1ccc(-c2ccc(NC(=N)c3cnccn3)cc2)cc1)c1cnccn1	43%	20.3 µM	62.4 µM	14.1 µM	31%	17.1 µM	37%	45%	100 µM	43%	14%	11.9 µM
CC(C)Cc1ccc(C(C)C(=O)O)cc1 (stereo not drawn) [IBUPROFEN]					39%							
N=C(NCc1cccnc1)c1ccncc1	7%				0%		20%	22%		21%	22%	
N=C(NCCCN1CCN(CCCNC(=N)c2cnccn2)CC1)c1cnccn1	15%				27%		22%	12%		26%	28%	
N=C(NCCN1CCOCC1)c1cnccn1	35%	9.4 µM	55.4 µM	18.2 µM	15%	13.6 µM	52%	6%	173 µM	51%	13%	78.3 µM
N=C(NCc1cccnc1)c1cnccn1	11%				18%		26%	3%		23%	23%	
C[C@@H]1C[C@@H]([C@H](O)CC2CC(=O)NC(=O)C2)C(=O)[C@@H](C)C1 [CYCLOHEXIMIDE]	9%	57.1 µM	65.1 µM	60.1 µM		40.6 µM	18%	16%	128 µM	34%	11%	54.1 µM
N=C(NCCN1CCNCC1)c1cnccn1	9%				20%		23%	28%		36%	22%	
N=C(NCCN1CCNCC1)c1ccncc1	17%	191 µM	184 µM	35.3 µM	0%	19.3 µM	10%	13%	147 µM	46%	6%	35.4 µM
N=C(NCCCCNC(=N)c1cnccn1)c1cnccn1	5%				37%		17%	9%		15%	19%	
